Results reported in ChEMBL document CHEMBL4011662 (J Med Chem, 2017).

Columns and labels:
Assay type in all cases: cell-based
[1] = biological target: Probable G-protein coupled receptor 34 (Mus musculus, UniProt Q9R1K6); test: Agonist activity at mouse GPR34 expressed in HEK293 cells co-transfected with AP-TGFalpha/chimeric Galphaq/i1 assessed as induction of ectodomain shedding of membrane bound AP-TGFalpha after 1 hr
Summary of the method: (§1)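 HEK293A cells transiently co-transfected with AP-TGFα, chimeric Gαq/i1 and GPR34 (human for line 1, mouse for line 3) or empty vector (mock). After 24 h, cells were suspended in HBSS with 5 mM HEPES pH 7.4 and preincubated 30 min with 10 μM (final) Ki16425. Compounds in HBSS with 0.01% fatty acid-free BSA were added for 1 h at 37 °C. AP activity in medium and on cells was read as OD405 with p-NPP after 1 h at room temperature.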

[2] = biological target: Probable G-protein coupled receptor 34 (Mus musculus) (UniProt Q9R1K6); test: Agonist activity at mouse GPR34 expressed in HEK293 cells co-transfected with AP-TGFalpha/chimeric Galphaq/i1 assessed as induction of ectodomain shedding of membrane bound AP-TGFalpha after 1 hr relative to control
Summary of the method: (§2)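 Same AP-TGFα shedding set-up in HEK293A (human GPR34 for line 2, mouse for line 4). Release was the %AP-TGFα in medium minus vehicle, then minus the mock-transfected response. Emax (% AP-TGFα release) and LogEC50 came from four-parameter sigmoid fits of plateau or semiplateau curves, as mean ± SEM of n independent experiments.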

[3] = biological target: Probable G-protein coupled receptor 34 (Mus musculus) (UniProt Q9R1K6); test: Intrinsic activity at mouse GPR34 expressed in HEK293 cells co-transfected with AP-TGFalpha/chimeric […] assessed as induction of ectodomain shedding of membrane bound AP-TGFalpha after 1 hr relative to O-(Hydroxy(((2R,3R)-2-(((3-(2-((3-phenoxybenzyl)oxy)phenyl)- propanoyl)oxy)methyl)tetrahydro-2H-pyran-3-yl)oxy)phosphoryl)- L-serine
Summary of the method: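 Relative intrinsic activity (RIA) was Emax/EC50 relative to that of a positive control agonist, whose RIA is defined as 1. Emax and EC50 came from sigmoid fits of receptor-specific AP-TGFα release in the HEK293A shedding assay, with human GPR34 for line 5 and mouse GPR34 for line 6, after 1 h at 37 °C.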

[4] = biological target: T1, Probable G-protein coupled receptor 34 (Homo sapiens, UniProt Q9UPC5); test: Agonist activity at human GPR34 expressed in HEK293 cells co-transfected with AP-TGFalpha/chimeric Galphaq/i1 assessed as induction of AP-TGFalpha release after 1 hr; summary of the method: as §1
[5] = biological target: T1, Probable G-protein coupled receptor 34; test: Intrinsic activity at human GPR34 expressed in HEK293 cells co-transfected with AP-TGFalpha/chimeric Galphaq/i1 assessed as induction of AP-TGFalpha release after 1 hr relative to O-(Hydroxy(((2R,3R)-2-(((3-(2-((3-phenoxybenzyl)oxy)phenyl)- propanoyl)oxy)methyl)tetrahydro-2H-pyran-3-yl)oxy)phosphoryl)- L-serine
[6] = biological target: T1, Probable G-protein coupled receptor 34; test: Agonist activity at human GPR34 expressed in HEK293 cells co-transfected with AP-TGFalpha/chimeric Galphaq/i1 assessed as induction of AP-TGFalpha release after 1 hr relative to control; summary of the method: as §2

Sequence of Probable G-protein coupled receptor 34 (Mus musculus) (Q9R1K6 whole entry, the tested form may be a part): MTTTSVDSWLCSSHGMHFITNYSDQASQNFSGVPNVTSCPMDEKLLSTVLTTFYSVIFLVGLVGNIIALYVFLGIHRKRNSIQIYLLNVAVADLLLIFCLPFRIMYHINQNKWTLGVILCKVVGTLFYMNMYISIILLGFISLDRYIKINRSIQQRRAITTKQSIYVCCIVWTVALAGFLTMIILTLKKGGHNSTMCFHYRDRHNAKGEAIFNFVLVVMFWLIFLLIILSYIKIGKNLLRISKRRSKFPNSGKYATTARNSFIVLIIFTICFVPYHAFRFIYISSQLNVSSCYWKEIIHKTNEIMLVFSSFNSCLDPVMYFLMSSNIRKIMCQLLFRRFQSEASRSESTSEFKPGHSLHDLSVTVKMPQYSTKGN
Sequence of Probable G-protein coupled receptor 34 (Mus musculus, UniProt Q9R1K6) (Q9R1K6 whole entry, the tested form may be a part): as above
T1 sequence (Q9UPC5 whole entry): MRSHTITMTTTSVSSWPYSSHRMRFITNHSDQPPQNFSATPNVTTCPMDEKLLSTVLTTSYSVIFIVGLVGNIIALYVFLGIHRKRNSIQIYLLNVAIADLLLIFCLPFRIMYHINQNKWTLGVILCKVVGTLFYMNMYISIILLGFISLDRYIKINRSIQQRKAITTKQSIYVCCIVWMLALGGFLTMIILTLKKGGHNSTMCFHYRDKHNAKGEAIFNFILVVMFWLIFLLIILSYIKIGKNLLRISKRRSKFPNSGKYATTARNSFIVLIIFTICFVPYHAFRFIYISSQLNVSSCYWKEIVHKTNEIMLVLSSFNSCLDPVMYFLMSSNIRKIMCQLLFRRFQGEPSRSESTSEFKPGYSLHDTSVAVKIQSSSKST

| EC50 [1] [nM] | Emax [2] [%] | Intrinsic activity [3] | EC50 ([4]; read-out: EC50) [nM] | Intrinsic activity [5] | Emax [6] [%] | EC50 ([4]; read-out: pEC50 (converted)) [nM] | SMILES |
| --- | --- | --- | --- | --- | --- | --- | --- |
| 120 | 17.8 | 0.76 | – | – | – | – | N[C@@H](COP(=O)(O)OCCCOC(=O)CCc1ccccc1OCc1cccc(Oc2ccc(Cl)cc2)c1)C(=O)O |
| 2000 | 18.3 | 0.041 | – | – | – | – | N#Cc1ccc(Oc2cccc(COc3ccccc3CCC(=O)OCCCOP(=O)(O)OC[C@H](N)C(=O)O)c2)cc1 |
| 180 | 19.3 | 0.42 | – | – | – | – | CCc1ccc(Oc2cccc(COc3ccccc3CCC(=O)OCCCOP(=O)(O)OC[C@H](N)C(=O)O)c2)cc1 |
| 900 | 16.9 | 0.079 | 300 | 0.7 | 28.2 | – | CC(C)(C)c1ccc(Oc2cccc(COc3ccccc3CCC(=O)OCCCOP(=O)(O)OC[C@H](N)C(=O)O)c2)cc1 |
| 650 | 20.3 | 0.28 | 180 | 1.2 | 22 | – | Cc1ccccc1Oc1cccc(COc2ccccc2CCC(=O)OCCCOP(=O)(O)OC[C@H](N)C(=O)O)c1 |
| 100 | 19.1 | 0.82 | – | – | – | – | N[C@@H](COP(=O)(O)OCCCOC(=O)CCc1ccccc1OCc1cccc(Oc2ccc(I)cc2)c1)C(=O)O |
| 1200 | 19.8 | 0.069 | – | – | – | – | N[C@@H](COP(=O)(O)OCCCOC(=O)CCc1ccccc1OCc1cccc(Oc2ccccc2Cl)c1)C(=O)O |
| 550 | 21.3 | 0.29 | 230 | 1.2 | 24.2 | – | Cc1cccc(Oc2cccc(COc3ccccc3CCC(=O)OCCCOP(=O)(O)OC[C@H](N)C(=O)O)c2)c1 |
| 39 | 18.2 | 3.7 | 27 | 9.8 | 22.1 | – | Cc1ccc(Oc2cccc(COc3ccccc3CCC(=O)OCCCOP(=O)(O)OC[C@H](N)C(=O)O)c2)cc1 |
| 78 | 13.4 | 0.94 | – | – | – | – | Cc1ccccc1-c1ccc(Oc2cccc(COc3ccccc3CCC(=O)OCCCOP(=O)(O)OC[C@H](N)C(=O)O)c2)cc1 |
| 260 | 16.6 | 0.28 | – | – | – | – | COc1ccc(Oc2cccc(COc3ccccc3CCC(=O)OCCCOP(=O)(O)OC[C@H](N)C(=O)O)c2)cc1 |
| 45 | 17.8 | 2.2 | 78 | 2.1 | 23 | – | N[C@@H](COP(=O)(O)OCCCOC(=O)CCc1ccccc1OCc1cccc(Oc2ccc(-c3ccccc3)cc2)c1)C(=O)O |
| 210 | 19.9 | 0.39 | – | – | – | – | CC(C)(C)c1cccc(Oc2cccc(COc3ccccc3CCC(=O)OCCCOP(=O)(O)OC[C@H](N)C(=O)O)c2)c1 |
| 82 | 17.7 | 0.97 | – | – | – | – | N[C@@H](COP(=O)(O)OCCCOC(=O)CCc1ccccc1OCc1cccc(Oc2ccc(Br)cc2)c1)C(=O)O |
| 2700 | 21.3 | 0.089 | – | – | – | – | Nc1ccc(Oc2cccc(COc3ccccc3CCC(=O)OCCCOP(=O)(O)OC[C@H](N)C(=O)O)c2)cc1 |
| 220 | 19.4 | 0.48 | 90 | 1.7 | 21.7 | 95.5 | N[C@@H](COP(=O)(O)OCCCOC(=O)CCc1ccccc1OCc1cccc(Oc2ccccc2)c1)C(=O)O |
| 110 | 18 | 0.71 | – | – | – | – | N[C@@H](COP(=O)(O)OCCCOC(=O)CCc1ccccc1OCc1cccc(Oc2ccc(Cl)c(Cl)c2)c1)C(=O)O |
| 170 | 17.1 | 0.53 | – | – | – | – | N[C@@H](COP(=O)(O)OCCCOC(=O)CCc1ccccc1OCc1cccc(Oc2cccc(Cl)c2)c1)C(=O)O |
| 120 | 18.7 | 0.66 | – | – | – | – | N[C@@H](COP(=O)(O)OCCCOC(=O)CCc1ccccc1OCc1cccc(Oc2ccc(F)cc2)c1)C(=O)O |

Second part, the molecule before the results:

| SMILES | EC50 [1] [nM] | Emax [2] [%] | Intrinsic activity [3] | EC50 ([4]; read-out: EC50) [nM] | Intrinsic activity [5] | Emax [6] [%] | EC50 ([4]; read-out: pEC50 (converted)) [nM] |
| --- | --- | --- | --- | --- | --- | --- | --- |
| N[C@@H](COP(=O)(O)OCCCOC(=O)CCc1ccccc1OCCCCOc1ccccc1)C(=O)O | 1700 | 6.1 | 0.033 | – | – | – | – |
| N[C@@H](COP(=O)(O)OCCCOC(=O)CCc1ccccc1OCc1cccc(OCc2ccccc2)c1)C(=O)O | > 3000 | – | – | – | – | – | – |
| CCCCCCOCC#CCOc1ccccc1CCC(=O)OCCCOP(=O)(O)OC[C@H](N)C(=O)O | > 3000 | – | – | – | – | – | – |
| CC(C)(C)c1ccccc1Oc1cccc(COc2ccccc2CCC(=O)OCCCOP(=O)(O)OC[C@H](N)C(=O)O)c1 | > 3000 | – | – | – | – | – | – |
| CC(C)(C)c1cccc(-c2ccc(Oc3cccc(COc4ccccc4CCC(=O)OCCCOP(=O)(O)OC[C@H](N)C(=O)O)c3)cc2)c1 | 14 | 15.9 | 7.7 | 15 | 8.6 | 18.8 | – |
| CCCCCCCC/C=C\CCCCCCCC(=O)OC[C@@H](O)COP(=O)(O)OC[C@H](N)C(=O)O | – | 14 | 0.26 | – | – | – | – |
| CCCCCCCCCCCOc1ccccc1CCC(=O)OCCCOP(=O)(O)OC[C@H](N)C(=O)O | 1600 | 14.6 | 0.04 | – | – | – | – |
| N[C@@H](COP(=O)(O)OCCCOC(=O)CCc1ccccc1OCc1cccc(Oc2ccc(-c3ccc(-c4ccccc4)cc3)cc2)c1)C(=O)O | 18 | 11.6 | 4.3 | 41 | 3.2 | 17 | – |
| N[C@@H](COP(=O)(O)OCCCOC(=O)CCc1ccccc1OCCCCCCOc1ccccc1)C(=O)O | 1200 | 20.7 | 0.071 | – | – | – | – |
| CCCCCCOc1cccc(COc2ccccc2CCC(=O)OCCCOP(=O)(O)OC[C@H](N)C(=O)O)c1 | > 3000 | – | – | – | – | – | – |
| N[C@@H](COP(=O)(O)OCCCOC(=O)CCc1ccccc1OCc1cccc(-c2ccccc2)c1)C(=O)O | > 3000 | – | – | – | – | – | – |
| N[C@@H](COP(=O)(O)O[C@@H]1CCCO[C@@H]1COC(=O)CCc1ccccc1OCc1cccc(Oc2ccccc2)c1)C(=O)O | 180 | 21.3 | 1 | 150 | 1 | 25.6 | – |
| N[C@@H](COP(=O)(O)OCCCOC(=O)CCc1ccccc1OCc1cccc(Cc2ccccc2)c1)C(=O)O | 1300 | 14.5 | 0.077 | – | – | – | – |
| N[C@@H](COP(=O)(O)OCCCOC(=O)CCc1ccccc1OCc1cccc(OC2CCCCC2)c1)C(=O)O | 800 | 18.8 | 0.11 | – | – | – | – |
| CC(C)(C)c1ccc(-c2ccc(Oc3cccc(COc4ccccc4CCC(=O)OCCCOP(=O)(O)OC[C@H](N)C(=O)O)c3)cc2)cc1 | 7.9 | 16.5 | 21 | – | – | – | – |
| CCCCCCOc1ccc(-c2ccc(Oc3cccc(COc4ccccc4CCC(=O)OCCCOP(=O)(O)OC[C@H](N)C(=O)O)c3)cc2)cc1 | 49 | 17.4 | 3.4 | – | – | – | – |
| CCCCCCCC/C=C\CCCCCCCC(=O)OCCCOP(=O)(O)OC[C@H](N)C(=O)O | > 3000 | – | – | – | – | – | – |
